Active and inactive are the calls of the source. No cut-off for these calls is given here.

Data set [1] is described as follows: Cytotoxicity against human HGF cells. Type of data set: cell-based.
Data set [2] in a line: Cytotoxicity against human HPC cells. Type of data set: cell-based.
Data set [3] can be described thus: Cytotoxicity against human HPLF cells. Type of data set: cell-based.
Data set [4] deals with HL-60. In words: Cytotoxicity against human HL60 cells. The class given is functional. The procedure, abridged: (§1)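 Each value is the mean of two independent determinations.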
The test system of data set [5] is HSC-2. Put plainly: Cytotoxicity against human HSC2 cells. Type of data set: functional. The procedure, abridged:
as §1

The subject of data set [6] is HSC-4. Put plainly: Cytotoxicity against human HSC4 cells. The class given is functional. In outline: as §1
For data set [7], the system named is HL-60. In words: Induction of bell-shaped internucleosomal DNA fragmentation in human HL60 cells at 1 to 2 uM after 7 hrs. The class given is functional, cell-based.
The subject of data set [8] is HSC-2. Put plainly: Induction of bell-shaped internucleosomal DNA fragmentation in human HSC2 cells at 2 to 32 uM after 7 hrs. Type of data set: functional, cell-based.
Data set [9] deals with HSC-2. Put plainly: Induction of acidic organelles formation in human HSC2 cells at 4 to 8 uM after 6 hrs. Type of data set: functional, cell-based. In outline: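 Acidic organelle formation scored in HSC-2 cells after 6 h exposure; reference condition was culture in Hank's balanced salt solution for 1 h.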
In data set [10] the test system is HT-29. In words: Cell cycle arrest in human HT-29 cells assessed as accumulation at G1 phase at 5 uM after 48 hrs by flow cytometry. Type of data set: functional. The procedure, abridged:
(§2)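 HT29 cells plated and grown 48 h to 50–60% confluency, then exposed to compound for 48 h. Cells trypsinized, PBS-washed, fixed overnight in 70% ethanol at 4 °C. Held 1 h on ice, then DNA content read by flow cytometry.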

Data set [11] relates to HT-29. In words: Cell cycle arrest in human HT-29 cells assessed as accumulation at sub-G1 phase at 5 uM after 48 hrs by flow cytometry. Type of data set: functional. In outline:
as §2
On the technique in general: In flow cytometry, cells or beads pass a laser one at a time.

The test system of data set [12] is HT-29. Put plainly: Cell cycle arrest in human HT-29 cells assessed as accumulation at S phase at 5 uM after 48 hrs by flow cytometry. Type of data set: functional. In outline: as §2
Data set [13] deals with HT-29. In words: Cell cycle arrest in human HT-29 cells assessed as accumulation at G2/M phase at 5 uM after 48 hrs by flow cytometry. Type of data set: functional. In outline: as §2
Data set [14] has as its system HT-29. Put plainly: Cytotoxicity against human HT-29 cells after 96 hrs by MTT assay. The class given is functional, cell-based. The conditions noted are these: HT-29, 96 h. In outline:
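HT29 cells (ATCC) kept in DMEM with 10% fetal calf serum under 5% CO2 at 37 °C. Cells detached with trypsin and seeded at 9000 cells/well, then allowed 24 h to attach. Compound added at a range of concentrations; medium-only wells served as controls. After 96 h, proliferation was estimated from MTT reduction read at 540 nm.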

In data set [15] the test system is HL-60. Put plainly: Selectivity index, ratio of CC50 for human normal cells to CC50 for human HL60 cells. Type of data set: functional. The procedure, abridged: (§3)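 Ratio of the mean CC50 over three normal human lines (HGF gingival fibroblasts, HPC pulp cells, HPLF periodontal ligament fibroblasts) to the CC50 for the given tumor line. Each CC50 is the mean of two independent determinations.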

The subject of data set [16] is HSC-2. Put plainly: Selectivity index, ratio of CC50 for human normal cells to CC50 for human HSC2 cells. Type of data set: functional. In outline:
as §3

For data set [17], the system named is HSC-4. Put plainly: Selectivity index, ratio of CC50 for human normal cells to CC50 for human HSC4 cells. The class given is functional. In outline: as §3

As a reminder, the CC50 is the concentration giving 50% cytotoxicity. Low readings indicate harm at low concentration, high ones better tolerance by the cells. A word on the IC50: it is the concentration that inhibits the measured activity by half. The low end stands for inhibition by little substance, the high end for a need for much substance. On to `Cl.O=C1/C(=C/c2ccccc2)CN(C(=O)c2ccc(OCCN3CCOCC3)cc2)C/C1=C\c1ccccc1`, for which the CC50 is 83 µM in data set [1]; 95 µM in data set [2]; 30 µM in data set [3]; 1.2 µM in [4]; 2.4 µM in [5]; 2.4 µM in [6]. The outcome in data set [7] and in data set [9] was Active. Also, in [8], the outcome was inactive. Besides, the Activity is reported as 50.5% in [10], 11.4% in data set [11], 25.2% in [12] and 11.1% in data set [13]. Moreover, half-maximal inhibition in data set [14] (IC50) required 3.75 µM. Besides, the “Selectivity Index” value worked out at 58 in data set [15], 29 in data set [16] and 29 in data set [17].

Values taken from ChEMBL document CHEMBL1156843, “3,5-Bis(benzylidene)-1-[4-2-(morpholin-4-yl)ethoxyphenylcarbonyl]-4-piperidone hydrochloride: a lead tumor-specific cytotoxin which induces apoptosis and autophagy” (Bioorg Med Chem Lett, 2010).
